Measured values reported in PMC7398576 (Oncogene, 2020).

Assays:
[1] = biological target: p53-Cluc fusion protein (UniProt P04637+P08659, D436G/I423L/L530R); assay: p53-Cluc luciferase fragment complementation DNA-binding assay; format: biochemical; conditions: read-out: IC50, inhibition of p53 sequence-specific DNA binding in vitro
Outline: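 The cell-free reaction used crude E. coli BL21(DE3) extracts: ZF1-Nluc plus p53-Cluc, each expressed from pET-28b with 1 mM IPTG and 0.1 mM ZnCl2 at 18 °C for 18 h. DNA was 50 ng plasmid carrying 12 paired ZF1/p53 sites. Buffer was 100 mM potassium phosphate pH 7.8, 1 mM ZnCl2, 5% glycerol, 1 mM DTT. After 35 min at 32 °C, luciferin/ATP substrate was added, 10 min at 23 °C, then luminescence read. Three experiments.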

[2] = biological target: T1, p53 (Homo sapiens, UniProt P04637); assay: ZF1-Nluc/ZF2-Cluc DNA-binding competition assay; format: biochemical; conditions: at low micromolar concentrations
[3] = biological target: p63γ (Homo sapiens, UniProt Q9H3D4); assay: ZF1-Nluc/ZF2-Cluc DNA-binding competition assay, p63γ; format: biochemical; conditions: at low micromolar concentrations
[4] = biological target: p73β (Homo sapiens, UniProt O15350); assay: ZF1-Nluc/ZF2-Cluc DNA-binding competition assay, p73β; format: biochemical; conditions: at low micromolar concentrations
[5] = biological target: T2, TCF1 (Homo sapiens, UniProt P36402); assay: TCF1-specific zinc finger competition assay; format: biochemical
[6] = biological target: T1, p53; assay: Biotinylated oligonucleotide pull down assay, p53 western blot; format: biochemical; conditions: for Inhibition of p53 DNA binding in oligonucleotide pull down: full-length p53
Outline: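 Pull-down: p53 (~0.1 μl E. coli lysate, 100 ng) with 2 μg poly(dI-dC) and 100 ng biotinylated duplex oligo carrying the p53 site, in Tris pH7.2/150 mM NaCl DNA-binding buffer, 30 min at 4 °C. Captured on streptavidin magnetic beads 30 min at 4 °C, washed three times, boiled, p53 western blot. Pre-treated bead-bound FLAG-p53: 10 μM, 30 min, washed 3 min or 3 h, FLAG-peptide eluted.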

[7] = biological target: T2, TCF1; assay: Biotinylated oligonucleotide pull down assay, FLAG-TCF1; format: biochemical
[8] = biological target: zinc finger proteins (ZF1-Nluc/ZF2-Cluc complementation) (Photinus pyralis, UniProt P08659, D436G/I423L/L530R); assay: ZF1-Nluc/ZF2-Cluc complementation in the absence of p53; format: biochemical
[9] = biological target: T1, p53; assay: ChIP of p53 at target promoters in U2OS cells; format: cell-based
Outline: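 U2OS cells in DMEM/10% FBS, given test compound alone or with IR for 4 h. Chromatin immunoprecipitation with DO-1 anti-p53. Precipitated DNA quantified by SYBR Green real-time PCR with primers for the p21 and MDM2 promoters.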

[10] = tested on: p53 target genes (p21, MDM2, PUMA) in U2OS cells; assay: Western blot / RT-PCR of p53 level and target genes in U2OS cells; format: cell-based, human
[11] = biological target: p63γ-A167P (Homo sapiens, UniProt Q9H3D4, A206P); assay: ChIP of p63γ-A167P temperature-sensitive mutant; format: cell-based; conditions: 32 °C
Outline: (§1)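 ChIP by standard procedure, read by SYBR Green real-time PCR of target promoters. Antibodies: anti-HA tag (C29F4) for p63, p73 and c-MYC; KH95 for E2F1.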

[12] = biological target: p73β-A156I (Homo sapiens, UniProt O15350, A156I); assay: ChIP of p73β-A156I temperature-sensitive mutant; format: cell-based; conditions: 32 °C
Outline: as §1

[13] = biological target: E2F1 (Homo sapiens, UniProt Q01094); assay: ChIP of E2F1-ER fusion protein; format: cell-based; conditions: tamoxifen-regulated E2F1-ER fusion protein
Outline: as §1

[14] = biological target: c-Myc (Homo sapiens, UniProt P01106); assay: ChIP of transiently expressed c-Myc; format: cell-based
Outline: as §1

[15] = biological target: T1, p53; assay: p53-responsive luciferase reporter assay in transfected H1299 cells; format: cell-based; conditions: 6 h treatment
Outline: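 H1299 cells (p53-null; 50,000/well) transfected 24 h by lipofection with 20 ng BP100-luciferase reporter, 5 ng CMV-lacZ and 0.2 ng CMV-p53. Then 6 h test compound. Activity expressed as luciferase/β-galactosidase ratio.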

[16] = tested on: Foxo1; assay: Foxo1-responsive luciferase reporter assay in transfected H1299 cells; format: cell-based; conditions: 6 h treatment
Outline: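 H1299 cells (50,000/well) lipofected for 24 h with 20 ng 3IRS-luciferase Foxo1 reporter, 5 ng CMV-lacZ and 10 ng CMV-Foxo1, then exposed to compound for 6 h. Readout: luciferase normalised to β-galactosidase activity.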

[17] = tested on: MDM2-mediated ubiquitination of p53; assay: In vivo ubiquitination assay in H1299 cells; format: cell-based; conditions: H1299, 5 h treatment
Outline: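 H1299 cells co-transfected (PEI, 36 h) with 2 μg His6-ubiquitin, 0.2 μg p53 and 2 μg MDM2 plasmids, then treated 5 h. Lysed in 6 M guanidinium buffer, bound to Ni-NTA 16 h at 23 °C, washed with urea buffers (pH8.0 then 6.3). Imidazole/SDS elution 20 min at 23 °C, DO-1 western blot.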

[18] = biological target: FLAG-p53-94-312 DNA-binding domain (Homo sapiens, UniProt P04637); assay: Differential scanning fluorimetry; conditions: 100 μM compound, 4.5 μM protein
Outline: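 FLAG-p53 94–312 expressed in E. coli (pET-28b), purified on M2 beads and FLAG-peptide eluted. DSF with 4.5 μM protein, 100 μM test compound and 5× SYPRO Orange in 50 mM HEPES pH7.4, 150 mM NaCl, 2 mM DTT, 2% DMSO. Heated 25→95 °C at 1 °C/min, read every 0.5 °C at 610 nm, quadruplicate. ΔTm taken against DMSO wells.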

[19] = biological target: TAF1 bromodomain 2 (aa 1501–1635) (Homo sapiens, UniProt P21675); assay: Differential scanning fluorimetry; format: binding; conditions: 100 μM compound, 4.5 μM protein
Outline: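 TAF1 second bromodomain (residues 1501–1635) purified by Ni-NTA and size exclusion. Thermal shift with 4.5 μM protein, 100 μM compound and 5× SYPRO Orange in HEPES pH7.4/150 mM NaCl/2 mM DTT/2% DMSO. Ramp 25–95 °C at 1 °C/min, fluorescence at 610 nm every 0.5 °C, four replicates. ΔTm relative to DMSO reference.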

[20] = tested on: Primary mouse thymocytes; assay: Primary mouse thymocytes, radiation-induced apoptosis and viability; format: cell-based
[21] = tested on: C57BL/6 mice; assay: Radiation toxicity in mice; format: in vivo, mouse
[22] = biological target: T1, p53; assay: Trypsin digestion sensitivity of p53; format: biochemical
[23] = biological target: T1, p53; assay: Glutaraldehyde crosslinking of p53 in H1299 extract; format: biochemical; conditions: 10 μM NSC194598
Outline: (§2)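 H1299 cells transiently transfected with pcDNA3 FLAG-tagged wild-type or mutant p53 were lysed in HEPES buffer (50 mM HEPES pH 8.0, 5 mM EDTA, 150 mM NaCl, 0.5% NP-40, protease inhibitors) and spun to clear. Lysate was held with 10 μM test compound for 20 min at 23 °C. It was then crosslinked with 0.01–0.1% glutaraldehyde for 5 min at 23 °C and quenched with Tris-HCl pH 8.0 to 100 mM. Monomer, dimer and tetramer were read by western blot (FL393).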

[24] = biological target: p53 (Homo sapiens, UniProt P04637, R175H); assay: as above; format: biochemical; conditions: 10 μM NSC194598
Outline: as §2

[25] = biological target: T1, p53; assay: In vitro oligomer formation of HA-p53 and FLAG-p53; format: biochemical
[26] = tested on: H1299-p53-A138V cells; assay: Western blot in H1299-p53-A138V temperature-sensitive cells; format: cell-based; conditions: activated at 32 °C, 8 h
Outline: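 H1299 (p53-null) cells stably carrying temperature-sensitive p53-A138V were grown in DMEM with 10% FBS. They were kept at 39 °C or shifted to 32 °C with test compound for 8 h. Cells were lysed in 50 mM Tris-HCl pH 8.0, 5 mM EDTA, 150 mM NaCl, 0.5% NP-40 and protease inhibitors. p53 and target genes were resolved by SDS-PAGE and western blot.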

[27] = tested on: SJSA cells; assay: Western blot in SJSA cells; format: cell-based; conditions: 5–20 μM
Outline: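 SJSA cells (MDM2-amplified) were co-treated with the MDM2 inhibitor Nutlin and test compound for 32 h. Lysis was in NP-40/Tris buffer with protease inhibitors, followed by SDS-PAGE and western blot for p53 level and target-gene induction, including p21.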

[28] = tested on: HCT116-p53−/− cells; assay: Western blot in HCT116-p53−/− cells; format: cell-based
[29] = tested on: G-quadruplex DNA structures; conditions: cited from earlier work
[30] = tested on: RET oncogene; conditions: cited from earlier work
[31] = biological target: full-length luciferase (Photinus pyralis, UniProt P08659); assay: Full-length luciferase activity; format: biochemical, Firefly
[32] = U2OS, compound alone, 10, 20 μM

T2 sequence (P36402 whole entry): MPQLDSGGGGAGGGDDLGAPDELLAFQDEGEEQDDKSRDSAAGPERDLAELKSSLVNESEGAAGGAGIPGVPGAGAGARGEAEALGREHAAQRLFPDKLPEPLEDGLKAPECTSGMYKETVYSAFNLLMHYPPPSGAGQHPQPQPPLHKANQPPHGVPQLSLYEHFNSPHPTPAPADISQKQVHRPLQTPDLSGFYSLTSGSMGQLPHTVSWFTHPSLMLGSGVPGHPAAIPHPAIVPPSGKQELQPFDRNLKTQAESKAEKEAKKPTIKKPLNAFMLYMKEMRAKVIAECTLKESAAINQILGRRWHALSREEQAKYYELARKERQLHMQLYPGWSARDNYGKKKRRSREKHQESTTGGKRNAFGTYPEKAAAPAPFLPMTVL
Chain of p63γ-A167P (Q9H3D4 40-487 isoform Q9H3D4-5 A206P limits assumed): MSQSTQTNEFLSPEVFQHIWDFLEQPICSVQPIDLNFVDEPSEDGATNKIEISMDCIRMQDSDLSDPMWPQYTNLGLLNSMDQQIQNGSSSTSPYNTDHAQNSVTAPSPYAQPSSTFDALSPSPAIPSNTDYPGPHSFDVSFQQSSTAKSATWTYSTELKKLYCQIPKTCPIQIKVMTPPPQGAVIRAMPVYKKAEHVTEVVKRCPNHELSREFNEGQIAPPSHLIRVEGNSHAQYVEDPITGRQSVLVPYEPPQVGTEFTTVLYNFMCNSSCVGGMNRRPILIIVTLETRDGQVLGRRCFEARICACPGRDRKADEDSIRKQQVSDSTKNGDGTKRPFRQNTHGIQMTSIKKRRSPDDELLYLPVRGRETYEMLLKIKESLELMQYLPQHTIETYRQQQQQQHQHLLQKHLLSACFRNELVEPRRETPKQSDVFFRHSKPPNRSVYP
Chain of p73β-A156I (O15350 1-499 isoform O15350-2 A156I): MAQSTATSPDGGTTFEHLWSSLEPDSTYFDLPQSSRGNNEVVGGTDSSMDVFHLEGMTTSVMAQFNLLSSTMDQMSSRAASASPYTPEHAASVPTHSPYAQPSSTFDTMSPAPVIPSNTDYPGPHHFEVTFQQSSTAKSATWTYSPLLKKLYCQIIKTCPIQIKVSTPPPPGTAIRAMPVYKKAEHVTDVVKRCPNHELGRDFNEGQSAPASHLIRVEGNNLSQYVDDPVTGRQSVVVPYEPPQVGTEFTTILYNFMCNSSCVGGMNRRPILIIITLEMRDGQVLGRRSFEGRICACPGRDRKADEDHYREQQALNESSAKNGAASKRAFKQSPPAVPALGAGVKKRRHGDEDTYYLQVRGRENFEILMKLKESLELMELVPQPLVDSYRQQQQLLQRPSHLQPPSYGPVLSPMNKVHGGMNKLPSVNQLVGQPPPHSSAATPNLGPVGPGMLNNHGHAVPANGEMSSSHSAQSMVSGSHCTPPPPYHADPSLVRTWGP
Chain of p73β (O15350 1-499 isoform O15350-2, species assumed): as the sequence (O15350 1-499 isoform O15350-2 A156I) above, with I156A counted along it
Chain of E2F1 (Q01094 whole entry, the tested form may be a part): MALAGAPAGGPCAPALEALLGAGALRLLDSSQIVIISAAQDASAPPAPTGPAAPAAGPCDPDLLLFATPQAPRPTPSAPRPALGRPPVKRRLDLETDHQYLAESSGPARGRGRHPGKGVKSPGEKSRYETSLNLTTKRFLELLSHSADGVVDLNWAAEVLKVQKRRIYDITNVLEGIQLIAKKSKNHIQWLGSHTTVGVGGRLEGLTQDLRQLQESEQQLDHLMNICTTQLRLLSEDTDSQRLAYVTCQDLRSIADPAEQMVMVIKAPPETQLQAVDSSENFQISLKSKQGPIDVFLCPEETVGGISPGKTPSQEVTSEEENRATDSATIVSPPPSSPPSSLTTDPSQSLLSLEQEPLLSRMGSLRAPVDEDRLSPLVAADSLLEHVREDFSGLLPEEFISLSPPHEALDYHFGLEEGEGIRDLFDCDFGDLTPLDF
Chain of c-Myc (P01106 whole entry): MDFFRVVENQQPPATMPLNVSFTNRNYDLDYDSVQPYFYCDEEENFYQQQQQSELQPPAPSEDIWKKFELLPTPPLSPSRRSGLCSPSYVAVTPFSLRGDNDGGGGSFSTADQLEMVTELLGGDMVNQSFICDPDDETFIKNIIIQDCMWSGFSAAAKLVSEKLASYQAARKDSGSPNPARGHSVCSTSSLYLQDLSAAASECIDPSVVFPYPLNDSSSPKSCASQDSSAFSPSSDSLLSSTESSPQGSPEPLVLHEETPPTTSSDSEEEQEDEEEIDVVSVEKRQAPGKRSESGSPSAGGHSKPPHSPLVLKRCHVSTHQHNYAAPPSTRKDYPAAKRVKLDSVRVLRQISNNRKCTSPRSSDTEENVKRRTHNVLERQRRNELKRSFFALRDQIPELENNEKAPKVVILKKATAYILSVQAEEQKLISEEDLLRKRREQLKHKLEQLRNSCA
Chain of c-Myc (P61244 whole entry partner): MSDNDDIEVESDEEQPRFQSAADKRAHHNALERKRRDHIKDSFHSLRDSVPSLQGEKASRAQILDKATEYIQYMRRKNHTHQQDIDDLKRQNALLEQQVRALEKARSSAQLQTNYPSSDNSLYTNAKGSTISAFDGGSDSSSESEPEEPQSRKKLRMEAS
Chain of p63γ (Q9H3D4 40-487 isoform Q9H3D4-5 limits assumed): as the sequence (Q9H3D4 40-487 isoform Q9H3D4-5 A206P limits assumed) above, with P167A counted along it
Chain of TAF1 bromodomain 2 (aa 1501–1635) (P21675 1522-1656): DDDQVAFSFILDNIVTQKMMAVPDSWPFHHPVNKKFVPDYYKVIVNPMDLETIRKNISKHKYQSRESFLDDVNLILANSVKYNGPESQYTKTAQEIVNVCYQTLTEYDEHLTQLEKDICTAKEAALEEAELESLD

## [O-][n+]1c(CN2CCCCC2)nc2cccc3c2c1-c1ccccc1-3 [NSC194598]
[1]
  IC50: 180 nM
[2]
  Inhibition of p53 DNA binding in competition assay: inhibited
[3]
  Inhibition of p63γ DNA binding in competition assay: inhibited
[4]
  Inhibition of p73β DNA binding in competition assay: inhibited
[5]
  Effect on TCF1 competition with zinc finger protein: without effect
[6]; 2.5 μM NSC194598
  Inhibition of DNA binding of p53 DNA-binding domain (90–312) (pull down): still showed inhibition
  Inhibition of DNA binding of p53 deletion mutant 1–360 (pull down): strongly inhibited
  Inhibition of DNA binding of p53 deletion mutant 90–393 (pull down): strongly inhibited
[6]; 10 μM for 30 min, wash 3 min
  DNA binding of compound-treated FLAG-p53 after short wash: did not bind DNA
[6]; 10 μM for 30 min, wash 3 h
  DNA binding of compound-treated FLAG-p53 after extensive wash: regained DNA-binding activity
[6]
  Inhibition of p53 DNA binding in oligonucleotide pull down: inhibited p53 DNA binding
[7]
  Inhibition of TCF1 DNA binding in oligonucleotide pull down: did not inhibit
[8]
  Effect on ZF1-Nluc/ZF2-Cluc complementation readout: did not stimulate readout
[9]; [32]
  p53 occupancy at the p21 promoter (ChIP), compound alone: increased p53 occupancy
[9]; irradiated U2OS cells, 4 hrs
  p53 occupancy at p21 and MDM2 promoters (ChIP): reduced p53 occupancy
[10]; MDM2 inhibitor Nutlin or doxorubicin
  p21 induction after p53 activation by Nutlin and doxorubicin: inhibited p21 induction
[10]; U2OS after irradiation
  p21, MDM2, PUMA protein and mRNA expression: inhibition of p21, MDM2, PUMA protein and mRNA expression
[10]; U2OS, 40 μM
  p53 target gene expression, compound alone at 40 μM: decline in p53 target gene expression
[10]; U2OS, 4 h treatment
  Decrease of MDM2/p53 ratio: ~ 50%
[10]; [32]
  p53 level and target genes p21 and MDM2, compound alone: caused p53 accumulation and upregulation of target genes p21 and MDM2
[10]; compound alone
  p53 mRNA level: no increase in p53 mRNA level
  γH2AX and p53 Ser15 phosphorylation (DNA damage): no increase of γH2AX or p53 Ser15 phosphorylation
[11]
  In vivo DNA binding by p63γ-A167P (ChIP): inhibited
[12]
  In vivo DNA binding by p73β-A156I (ChIP): inhibited
[13]
  DNA binding of E2F1 (ChIP): did not inhibit
[14]
  DNA binding of c-Myc (ChIP): did not inhibit
[15]
  p53 activation of p53-responsive luciferase reporter: inhibited
[16]
  Foxo1 activation of its luciferase reporter: did not inhibit
[17]
  MDM2-mediated ubiquitination of p53: had no effect
[18]
  Increase in melting temperature (ΔTm) of FLAG-94-312: 0.5 °C
[19]
  Effect on melting temperature of TAF1 bromodomain 2: did not affect
[20]; 1 μM or higher, with IR
  p53 level in irradiated thymocytes: reduced p53 level
[20]; 0.5–10 μM, 6 h, dose-dependent
  PARP and Caspase 3 cleavage after IR: blocked PARP and Caspase 3 cleavage
[20]; 20 hours after 5 Gy IR, 5 μM
  Thymocyte viability after IR (trypan blue exclusion): increased thymocyte viability
[20]; high concentrations, no IR
  p53 level and cleaved PARP, compound alone: caused p53 accumulation
[20]; no IR
  Thymocyte viability with compound alone (trypan blue exclusion): did not lose viability
[21]; data not shown
  p53 or PARP cleavage in the thymus of treated animals (western blot): did not reveal increase of p53 or PARP cleavage
[21]; single i.p. injection of 80 μg, 8 Gy
  Body weight after irradiation: did not prevent body weight loss
[21]; single i.p. injection of 80 μg, 8 Gy, 40-day observation
  Survival after irradiation: statistically significant improvement in survival
[22]
  p53 sensitivity to trypsin digestion: did not change sensitivity to trypsin digestion
[23]
  Crosslinking banding pattern of dimer and tetramer, wt p53: detected changes in the banding pattern
[24]
  Crosslinking pattern of R175H conformational mutant: did not affect the crosslinking pattern
[25]
  Oligomer formation of HA-p53 and FLAG-p53: did not inhibit oligomer formation
[26]
  p21 induction and p53 level in H1299-p53-A138V: inhibited p21 induction without changing p53 level
[27]
  p53 accumulation and p21 expression in SJSA versus U2OS: much weaker p53 accumulation and p21 expression
[28]
  Induction of p21 and MDM2 in p53-null cells: did not induce p21 and MDM2
[29]
  Binding to G-quadruplex DNA structures: binds G-quadruplex DNA structures
[30]
  Transcription of RET oncogene: inhibits the transcription of RET oncogene

## Cc1ccc(C(=O)Cn2c3c(sc2=N)CCCC3)cc1 [PFTα, Pifithrin-α, reference compound]
[6]
  Inhibition of p53 DNA binding in oligonucleotide pull down: had no effect
[8]
  Effect on ZF1-Nluc/ZF2-Cluc complementation readout: inhibited
[31]
  Effect on activity of full-length luciferase: inhibited
